In ChEMBL document CHEMBL5634116, “Strategies for developing retinoic acid receptor alpha-selective antagonists as novel agents for male contraception” (Eur J Med Chem, 2023):

How the values were obtained:
[1] = biological target: T1, Retinoic acid receptor beta (Homo sapiens, UniProt P10826); assay: Antagonist activity at recombinant human RAR-beta expressed in mammalian cells in presence of ATRA by luciferase reporter gene based transactivation assay; assay type: cell-based
T1 sequence (P10826 whole entry): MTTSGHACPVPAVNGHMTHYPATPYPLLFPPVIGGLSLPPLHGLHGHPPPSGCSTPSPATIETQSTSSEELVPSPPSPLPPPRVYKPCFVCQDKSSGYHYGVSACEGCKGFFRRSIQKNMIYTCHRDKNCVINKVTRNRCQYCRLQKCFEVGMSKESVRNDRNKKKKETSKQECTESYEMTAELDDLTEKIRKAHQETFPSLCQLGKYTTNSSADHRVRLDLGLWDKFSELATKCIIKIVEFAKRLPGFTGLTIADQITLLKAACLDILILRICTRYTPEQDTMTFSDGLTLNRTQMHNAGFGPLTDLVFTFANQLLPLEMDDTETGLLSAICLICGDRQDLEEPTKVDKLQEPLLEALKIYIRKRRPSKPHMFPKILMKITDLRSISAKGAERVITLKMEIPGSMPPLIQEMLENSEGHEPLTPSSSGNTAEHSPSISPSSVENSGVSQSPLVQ

[2] = biological target: T2, Retinoic acid receptor gamma (Homo sapiens, UniProt P13631); assay: Antagonist activity at recombinant human RAR-gamma expressed in mammalian cells in presence of ATRA by luciferase reporter gene based transactivation assay; assay type: cell-based
T2 sequence (P13631 whole entry): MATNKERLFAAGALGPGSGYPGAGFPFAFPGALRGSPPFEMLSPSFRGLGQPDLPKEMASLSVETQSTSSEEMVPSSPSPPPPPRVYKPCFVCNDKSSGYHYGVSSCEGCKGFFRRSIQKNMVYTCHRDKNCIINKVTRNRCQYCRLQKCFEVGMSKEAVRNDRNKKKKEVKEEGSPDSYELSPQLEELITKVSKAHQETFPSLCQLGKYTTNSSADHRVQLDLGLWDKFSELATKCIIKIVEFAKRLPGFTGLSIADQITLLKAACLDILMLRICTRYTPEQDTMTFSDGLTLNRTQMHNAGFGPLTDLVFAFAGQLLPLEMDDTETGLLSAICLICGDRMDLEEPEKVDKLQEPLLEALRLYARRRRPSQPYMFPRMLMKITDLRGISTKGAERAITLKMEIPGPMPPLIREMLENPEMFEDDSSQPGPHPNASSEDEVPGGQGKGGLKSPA
How it was run: (§1)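 Compounds 8-point dose response in triplicate, DMSO final 0.4%; overnight at 37 °C, 5% CO2; luminescence after 30 min detection reagent. IC50 by four-parameter logistic fit; agonist-free wells set background.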

[3] = biological target: T3, Retinoic acid receptor alpha (Homo sapiens, UniProt P10276); assay: Antagonist activity at recombinant human RAR-alpha expressed in mammalian cells in presence of 9-cis-RA by luciferase reporter gene based transactivation assay; assay type: cell-based; how it was run: as §1
T3 sequence (P10276 whole entry): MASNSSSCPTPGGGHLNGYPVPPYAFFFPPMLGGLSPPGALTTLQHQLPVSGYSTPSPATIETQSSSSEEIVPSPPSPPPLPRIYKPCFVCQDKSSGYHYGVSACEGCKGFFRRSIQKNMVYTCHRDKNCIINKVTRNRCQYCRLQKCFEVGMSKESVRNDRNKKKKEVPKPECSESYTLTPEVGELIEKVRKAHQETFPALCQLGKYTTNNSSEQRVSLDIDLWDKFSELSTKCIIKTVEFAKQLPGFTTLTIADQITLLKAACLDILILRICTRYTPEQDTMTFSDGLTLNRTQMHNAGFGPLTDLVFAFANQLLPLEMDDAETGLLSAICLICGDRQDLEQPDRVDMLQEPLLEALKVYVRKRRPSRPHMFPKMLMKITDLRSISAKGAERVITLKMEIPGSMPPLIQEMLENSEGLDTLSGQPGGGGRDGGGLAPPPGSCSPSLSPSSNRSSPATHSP

[4] = biological target: T1, Retinoic acid receptor beta; assay: Agonist activity at recombinant human RAR-beta expressed in mammalian cells by luciferase reporter gene based transactivation assay; assay type: cell-based
How it was run: (§2)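 Human RAR-subtype luciferase reporter cells (RARE-driven). Compounds in DMSO (final 0.4%) tested as 8-point dose response in triplicate. Incubated overnight at 37 °C in 5% CO2, then detection reagent 30 min at r.t. and luminescence measured. EC50 by four-parameter logistic fit, mean ± SEM from geometric mean of log EC50 across independent experiments.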

[5] = biological target: T4, Retinoic acid receptor beta (Homo sapiens) (UniProt P10826); assay: Agonist activity at recombinant human RAR-beta expressed in mammalian cells by luciferase reporter gene based transactivation assay relative to control; assay type: cell-based
T4 sequence (whole entry): T1 sequence (P10826 whole entry)
How it was run: (§3)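 Transactivation in proprietary reporter cells expressing recombinant human RAR subtype with RARE-linked beetle luciferase. Compounds in DMSO (final 0.4%), 8-point dose response in triplicate; cells added, incubated overnight at 37 °C, 5% CO2, then luciferase reagent 30 min r.t., luminescence read.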

[6] = biological target: T5, Retinoic acid receptor alpha (Homo sapiens) (UniProt P10276); assay: Agonist activity at recombinant human RAR-alpha expressed in mammalian cells by luciferase reporter gene based transactivation assay relative to control; assay type: cell-based; how it was run: as §3
T5 sequence (whole entry): T3 sequence (P10276 whole entry)

[7] = biological target: T6, Retinoic acid receptor gamma (Homo sapiens) (UniProt P13631); assay: Agonist activity at recombinant human RAR-gamma expressed in mammalian cells by luciferase reporter gene based transactivation assay relative to control; assay type: cell-based; how it was run: as §3
T6 sequence (whole entry): T2 sequence (P13631 whole entry)

[8] = biological target: T2, Retinoic acid receptor gamma; assay: Agonist activity at recombinant human RAR-gamma expressed in mammalian cells by luciferase reporter gene based transactivation assay; assay type: cell-based; how it was run: as §2
[9] = biological target: T3, Retinoic acid receptor alpha

IC50 [1] | IC50 [2] | IC50 [3] | Structure (SMILES) | further results
> 3.3 µM | > 3.3 µM | > 3300 nM | Cc1ccc(C2=CC(C)(C)Oc3ccc(S(=O)(=O)Nc4cc(F)c(C(=O)O)c(F)c4)cc32)cc1 | 
> 3.3 µM | 2.6 µM | 29 nM | Cc1ccc(C2=CCC(C)(C)c3ccc(C(=O)Nc4ccc(C(=O)O)cc4)cc32)cc1 | EC50 [4]: 55 nM; Emax ([5]; filed as agonist): 46%; Emax [6]: 9%; Emax [7]: 15%; EC50 [8]: > 3300 nM
> 3.3 µM | > 3.3 µM | 1500 nM | CC1(C)CC=C(c2ccc(CN3CCOCC3)cc2)c2cc(NC(=O)c3ccc(C(=O)O)cc3)ccc21 | 
> 3.3 µM | > 3.3 µM | > 3300 nM | CC1(C)CC=C(c2ccc(N3CCOCC3)cc2)c2cc(NC(=O)Nc3ccc(C(=O)O)cc3)ccc21 | 
> 3.3 µM | > 3.3 µM | > 3300 nM | CC1(C)CC=C(c2ccc(N3CCOCC3)cc2)c2cc(NC(=O)c3ccc(C(=O)O)c([N+](=O)[O-])c3)ccc21 | 
> 3.3 µM | > 3.3 µM | > 3300 nM | Cc1ccc(C2=CC(C)(C)Oc3c(Br)cc(S(=O)(=O)Nc4cc(F)c(C(=O)O)c(F)c4)cc32)cc1 | 
0.173 µM | > 3.3 µM | 520 nM | CC1(C)CC=C(c2ccc(CN3CCOCC3)cc2)c2cc(C(=O)Nc3ccc(C(=O)O)cc3)ccc21 | Emax [5]: 0%; Emax [6]: 0%; Emax [7]: 0%
> 3.3 µM | > 3.3 µM | > 3300 nM | CC1(C)CC=C(c2ccc(C(=O)N3CCOCC3)cc2)c2cc(NC(=O)c3ccc(C(=O)O)cc3)ccc21 | 
> 3.3 µM | > 3.3 µM | > 3300 nM | Cc1ccc(C2=CCC(C)(C)c3ccc(C(=O)NCc4ccc(C(=O)O)cc4)cc32)cc1 | 
> 3.3 µM | > 3.3 µM | > 3300 nM | Cc1ccc(C2=CC(C)(C)Oc3ccc(NS(=O)(=O)c4ccc(C(=O)O)cc4)cc32)cc1 | 
> 3.3 µM | > 3.3 µM | 430 nM | Cc1ccc(C2=CCC(C)(C)c3ccc(C(=O)Nc4cc(F)c(C(=O)O)c(F)c4)cc32)cc1 | 
> 3.3 µM | > 3.3 µM | > 3300 nM | CC1(C)CC=C(c2ccccc2)c2cc(C(=O)NCc3ccc(C(=O)O)cc3)ccc21 | 
 | 0.0075 µM | 9.4 nM | CC1(C)CC=C(c2ccccc2)c2cc(/C=C/c3ccc(C(=O)O)cc3)ccc21 | IC50 [9]: ~10 nM; Emax [7]: 26%; EC50 [8]: 120 nM
> 3.3 µM | > 3.3 µM | > 3300 nM | CC1(C)CC=C(c2ccccc2)c2cc(NC(=O)Nc3ccc(C(=O)O)cc3)ccc21 | 
> 3.3 µM | > 3.3 µM | > 3300 nM | Cc1ccc(C2=CC(C)(C)Oc3ccc(S(=O)(=O)Nc4ccc(C(=O)O)cc4)cc32)cc1 | 
0.021 µM | 0.13 µM | > 3300 nM | Cc1ccc(C2=CCC(C)(C)c3ccc(-c4ccc5cc(C(=O)O)ccc5n4)cc32)cc1 | 
0.73 µM | > 3.3 µM | > 3300 nM | CC1(C)CC=C(c2ccc(N3CCOCC3)cc2)c2cc(NC(=O)c3ccc(C(=O)O)cc3)ccc21 | 
> 3.3 µM | > 3.3 µM | 140 nM | CC1(C)CC=C(c2ccccc2)c2cc(C(=O)Nc3ccc(C(=O)O)cc3)ccc21 | EC50 [4]: 25 nM; Emax ([5]; filed as agonist): 150%; Emax [6]: 4%; Emax ([7]; filed as agonist): 47%; EC50 [8]: 560 nM
> 3.3 µM | > 3.3 µM | > 3300 nM | Cc1ccc(C2=CC(C)(C)Oc3c(Br)cc(S(=O)(=O)Nc4ccc(C(=O)O)cc4)cc32)cc1 | 
0.35 µM | > 3.3 µM | > 3300 nM | Cc1ccc(C2=CCC(C)(C)c3ccc(N4CCc5cc(C(=O)O)ccc5C4)cc32)cc1 | 
> 3.3 µM | 1.5 µM | 1100 nM | CC1(C)CC=C(c2ccc(N3CCOCC3)cc2)c2cc(C(=O)Nc3ccc(C(=O)O)cc3)ccc21 | 
0.26 µM | 2.7 µM | 270 nM | CC1(C)CC=C(c2cnc3ccccc3c2)c2cc(C(=O)Nc3ccc(C(=O)O)cc3)ccc21 | 
> 3.3 µM | > 3.3 µM | > 3300 nM | Cc1ccc(C2=CCC(C)(C)c3ccc(C(=O)N4CCc5cc(C(=O)O)ccc5C4)cc32)cc1 | 
0.84 µM | > 3.3 µM | > 3300 nM | Cc1ccc(C2=CCC(C)(C)c3ccc(NC(=O)Nc4ccc(C(=O)O)cc4)cc32)cc1 | 
> 3.3 µM | > 3.3 µM | 440 nM | CC1(C)CC=C(c2cccs2)c2cc(C(=O)Nc3ccc(C(=O)O)cc3)ccc21 | EC50 [4]: 15 nM; Emax ([5]; filed as agonist): 167%; Emax [6]: 3%
